Experimental data from ChEMBL document CHEMBL1165845, “Synthesis and biological evaluation of analogues of a novel inhibitor of beta-amyloid secretion” (J Med Chem, 2010).
Active and inactive are the calls of the source. The calls are words filed in the database; no cut-off is given here.

What was measured:
H4 [1] = test: Cytotoxicity against human H4 cells expressing wild type betaAPP695 at 10 uM after 24 hrs by methylene blue staining; format: cell-based; settings: h4, 24 h
Method in brief: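 Primary screen in H4βAPP695wt cells: drugs are delivered by the hanging drop method at an estimated 10-25 μM, and conditioned medium is collected at 24 h. Cytotoxicity is assessed by methylene blue staining of cells in the wells, with each compound run in a single well and hits rescreened in duplicate.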

H4 [2] = test: Induction of alpha-secretase-mediated reduction in amyloid beta secretion in human H4 cells expressing wild type betaAPP695 at 10 uM after 24 hrs […] relative to control; format: cell-based; parameters: scale not given: the % may be the effect or the level left
Method in brief: (§1)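 Serum-starved H4βAPP695wt cells are treated for 24 h with drug in DMSO (0.02% DMSO vehicle control). Total Aβ in conditioned medium is measured by sandwich ELISA with 6E10 capture and 4G8 detection, normalized to lysate protein by BCA. Cytotoxicity is read as total cell protein. Quadruplicate wells in 1-4 independent experiments give the % decrease versus vehicle.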

H4 [3] = test: Induction of alpha-secretase-mediated reduction in amyloid beta secretion in human H4 cells expressing wild type betaAPP695 at 30 uM after 24 hrs […] relative to control; format: cell-based; parameters: scale not given: the % may be the effect or the level left; method in brief: as §1
H4 [4] = test: Cytotoxicity against human H4 cells expressing wild type betaAPP695 assessed as decrease in cell protein at 10 uM after 24 hrs; format: cell-based; parameters: scale not given: the % may be the effect or the level left; settings: h4, 24 h; method in brief: as §1
H4 [5] = test: Cytotoxicity against human H4 cells expressing wild type betaAPP695 assessed as decrease in cell protein at 30 uM after 24 hrs; format: cell-based; parameters: scale not given: the % may be the effect or the level left; settings: h4, 24 h; method in brief: as §1
H4 [6] = test: Induction of alpha-secretase-mediated reduction in amyloid beta secretion in human H4 cells expressing wild type betaAPP695 treated with media containing human THLE3 cells incubated with 10 uM compound for 24 hrs […]; format: cell-based; parameters: scale not given: the % may be the effect or the level left; settings: in the assay text read “20 uM” for “10 uM”
H4 [7] = test: Induction of alpha-secretase-mediated reduction in amyloid beta secretion in human H4 cells expressing wild type betaAPP695 assessed as remaining drug activity treated with media containing human THLE3 cells incubated with 10 uM compound for 24 hrs measured 24 hrs after media treatment […]; format: cell-based
H4 [8] = test: Induction of alpha-secretase-mediated reduction in amyloid beta secretion in human H4 cells expressing wild type betaAPP695 placed in lower chamber treated with […] compound placed in upper chamber containing human Caco-2 cells for 4 hrs measured 24 hrs after media treatment […]; format: cell-based; parameters: scale not given: the % may be the effect or the level left
Method in brief: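 Caco-2 cells are seeded at 70000 per Transwell insert and grown 21 days to TEER >160 Ω/cm2. Drug at 40 μM with 20 μg/mL lucifer yellow goes in the apical chamber in serum-free medium. After 4 h, basal medium is checked for lucifer yellow and applied to H4βAPP695wt cells for 24 h. Secreted Aβ by ELISA is compared with direct 10 μM drug as % activity passing.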

H4 [9] = test: Induction of alpha-secretase-mediated amyloid beta lowering activity in human H4 cells expressing wild type betaAPP695 at 1 uM after 24 hrs by ELISA; format: cell-based; method in brief: as §1
H4 [10] = test: Activation of alpha-secretase in human H4 cells expressing wild type betaAPP695 assessed as increase in sAPPalpha levels at 10 uM after 24 hrs by Western blotting; format: cell-based
Method in brief: (§2)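 H4βAPP695wt cells are switched to serum-free medium 24 h before treatment, then exposed to drug in DMSO or vehicle for 24 h. Conditioned medium gets protease inhibitors and is cleared, with its volume adjusted to lysate protein; sAPPα is probed with 6E10 and sAPPβ with a specific antibody (1:1000), detected by ECL. Lysates in RIPA (20 μg protein) go on 4-20% Bis-Tris gels. Bands are quantified by densitometry.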

H4 [11] = test: Activation of alpha-secretase in human H4 cells expressing wild type betaAPP695 assessed as increase in alpha-CTF levels at 10 uM after 24 hrs by Western blotting; format: cell-based; method in brief: as §2
H4 [12] = test: Activation of alpha-secretase in human H4 cells expressing wild type betaAPP695 assessed as increase in sAPPbeta levels at 10 uM after 24 hrs by Western blotting; format: cell-based; method in brief: as §2
H4 [13] = test: Increase in alpha-secretase activity in human H4 cells expressing wild type betaAPP695 at 10 uM after 24 hrs by fluorescence method; format: cell-based
Method in brief: (§3)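 H4βAPP695wt cells are treated with drug or vehicle for 24 h, washed in cold PBS and lysed on ice for 10 min. 50 μg lysate protein plus reaction buffer and fluorogenic peptide substrate are incubated 2 h at 37 °C in the dark. Fluorescence is read at ex 355/em 510 nm after subtracting the no-lysate blank, N = 6.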

H4 [14] = test: Increase in alpha-secretase activity in human H4 cell lysate expressing wild type betaAPP695 at 10 uM after 24 hrs by fluorescence method; format: cell-based; method in brief: as §3
H4 [15] = test: Induction of alpha-secretase-mediated reduction in amyloid beta secretion in human H4 cells expressing wild type betaAPP695 by […] in presence of PKC-inhibitor bisindolyl-maleimide; format: cell-based
Method in brief: (§4)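 H4βAPP695wt cells in serum-free medium receive a PKC inhibitor 30 min before a 24 h drug challenge. Secreted Aβ is measured by ELISA and compared with the respective control for each inhibitor, N = 4.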

H4 [16] = test: Induction of alpha-secretase-mediated reduction in amyloid beta secretion in human H4 cells expressing wild type betaAPP695 by […] in presence of PKC-inhibitor calphostin C; format: cell-based; method in brief: as §4
H4 [17] = test: Induction of alpha-secretase-mediated reduction in amyloid beta secretion in human H4 cells expressing wild type betaAPP695 […] in presence of PKC-inhibitor rottlerin; format: cell-based; method in brief: as §4
H4 [18] = test: Activation of alpha-secretase in human H4 cells expressing wild type betaAPP695 assessed as increase in ratio of active-ADAM9 to pro-ADAM9 level at 10 uM after 24 hrs by Western blotting; format: cell-based
Method in brief: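 H4βAPP695wt cells are held in serum-free medium for 24 h, then given increasing drug concentrations for 24 h. RIPA lysates (20 μg protein) are immunoblotted with antibodies for ADAM9, ADAM10 and ADAM17, and pro and active forms are quantified by densitometry as an active/pro ratio, N = 3 per group.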

Mus musculus = test: Reduction in amyloid beta levels in transgenic C57BL/6 mouse brain at 100 mg/kg, iv after 6 hrs; format: functional; parameters: scale not given: the % may be the effect or the level left
Method in brief: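 Two-month-old female APPswe/PSEN1dE9 C57BL/6 mice (20-25 g) under ketamine/xylazine receive retro-orbital iv injection of 2.5 mg in 150 μL (∼100-125 mg/kg) or vehicle. After 6 h, one hemisphere without cerebellum is homogenized in 5 M guanidine HCl/50 mM Tris pH 8.3. Total Aβ is measured by ELISA and normalized to brain protein by BCA.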

Row | Structure (SMILES) | Activity (H4 [1]) | Activity (H4 [2]) [%] | Activity (H4 [3]) [%] | Activity (H4 [4]) [%] | Activity (H4 [5]) [%] | Activity (H4 [6]) [%] | Activity (H4 [7]) [%] | Activity (H4 [8]) [%] | Activity (H4 [9]) | Activity (H4 [10]) | Activity (H4 [11]) | Activity (H4 [12]) | Activity (H4 [13]) [%] | Activity (H4 [14]) | Activity (H4 [15]) | Activity (H4 [16]) | Activity (H4 [17]) | Activity (H4 [18]) [%] | Activity (Mus musculus) [%]
1 | O=C(NCCSCc1ccc(Cl)cc1)c1ccc(Cl)cc1Cl | Non-toxic | 5.3 |  |  |  |  |  |  |  |  |  |  |  |  |  |  |  |  | 
2 | COc1cccc(CSCCNC(=O)c2c(Cl)cccc2Cl)c1 |  | 60.6 | 73.9 | 8.4 | 13.2 | 22.2 | 37 | 17.9 |  |  |  |  |  |  |  |  |  |  | 
3 | COc1cccc(CSCCNC(=O)c2c(Cl)cccc2Cl)c1OC |  | 57.8 | 72.8 | -0.1 | 8.7 | 1.9 | 3 | 26.5 |  |  |  |  |  |  |  |  |  |  | 
4 | O=C(NCCSCc1ccccc1)c1c(Cl)cccc1Cl |  | 51.6 | 58.6 | -1.1 | -0.7 | 27 | 52 | 31 |  |  |  |  |  |  |  |  |  |  | 
5 | O=C(NCCSCc1cccc(I)c1)c1c(Cl)cccc1Cl |  | 84.4 | 88.3 | 9.2 | 19 | 40 | 47 | 1.1 |  |  |  |  |  |  |  |  |  |  | 
6 | O=C(NCCSCc1cccc(O)c1)c1c(Cl)cccc1Cl |  | 56.4 | 67.7 | 6.3 | 6.6 | 23.1 | 41 |  |  |  |  |  |  |  |  |  |  |  | 
7 | O=C(NCCSCc1ccccc1Cl)c1c(Cl)cccc1Cl |  | 75.6 | 80 | -0.5 | -11 | 48.8 | 65 | 31.6 |  |  |  |  |  |  |  |  |  |  | 
8 | COc1cc(Cl)cc(CSCCNC(=O)c2c(Cl)cccc2Cl)c1 |  | 67.7 | 81 | 0.9 | 0.4 | 33.5 | 49 | 2.7 |  |  |  |  |  |  |  |  |  |  | 
9 | O=C(NCCSCc1cccc(Cl)c1)c1c(Cl)cccc1Cl |  | 75.3 |  |  |  | 34.6 | 50 | 26.7 | Active | Active | Active | inactive | 20 | inactive | Active | Active | Active | 31 | 
10 | Cc1cccc(CSCCNC(=O)c2c(Cl)cccc2Cl)c1 |  | 70.5 | 85.8 | 11.7 | 16.6 | 38.3 | 54 | 49.9 |  |  |  |  |  |  |  |  |  |  | 39.6
